Experimental data taken from ChEMBL document CHEMBL3596133, “Discovery and structural analyses of S-adenosyl-L-homocysteine hydrolase inhibitors based on non-adenosine analogs” (Bioorg Med Chem, 2015).
pIC50, pKi: −log10 of the molar value. The source made the active and inactive calls. No cut-off for these calls is given here.

Tests used:
[1] = target: Adenosylhomocysteinase (Homo sapiens, UniProt P23526); test: Inhibition of recombinant human S-adenosyl-L-homocysteine hydrolase assessed as hydrolysis of AdoHcy after 8 mins by HPLC analysis
Procedure, shortened: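 Human recombinant enzyme (50 ng) added after test compound to 10 μM AdoHcy plus adenosine deaminase (4 units) in 50 mM phosphate buffer pH 7.2 with 1 mM EDTA. Incubated at 37 °C for 8 min, then stopped with 1 mol/L perchloric acid and centrifuged at 4 °C. Read-out is AdoHcy hydrolysis activity. IC50 given as mean ± standard error of triplicate determinations.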

[2] = target: T1, Adenosylhomocysteinase (Rattus norvegicus, UniProt P10760); test: Reversible inhibition of rat liver S-adenosyl-L-homocysteine hydrolase; format: tissue-based
T1 sequence (P10760 whole entry): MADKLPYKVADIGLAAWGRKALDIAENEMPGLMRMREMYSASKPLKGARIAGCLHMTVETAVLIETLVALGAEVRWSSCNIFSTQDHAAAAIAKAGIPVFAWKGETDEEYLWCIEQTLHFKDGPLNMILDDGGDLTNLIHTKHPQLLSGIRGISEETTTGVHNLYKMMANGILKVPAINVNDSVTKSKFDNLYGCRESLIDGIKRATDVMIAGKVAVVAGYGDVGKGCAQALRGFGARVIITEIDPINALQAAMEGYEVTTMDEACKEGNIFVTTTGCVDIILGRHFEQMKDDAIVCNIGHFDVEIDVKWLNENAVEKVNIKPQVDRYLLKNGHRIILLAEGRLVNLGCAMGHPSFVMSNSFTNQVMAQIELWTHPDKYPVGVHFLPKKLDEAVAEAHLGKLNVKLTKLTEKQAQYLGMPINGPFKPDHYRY

Structure (SMILES) | pIC50 [1] | further results
CN(C(=O)CN(CC(=O)NC1CCN(C(=O)OC(C)(C)C)C1)c1cc(Cl)ccc1Oc1ccc(Cl)cc1)C1Cc2ccccc2C1 (stereo unspecified) | 5.82 | 
Nc1ncnc2c1ncn2CC(O)CO (stereo unspecified) |  | pKi [2]: 6.00
O=C(CN(CC(=O)N1CCCc2ccccc21)c1cc(Cl)ccc1Oc1ccc(Cl)cc1)NCCN1CCCC1 | 5.64 | 
CN(CCN1CCCC1)C(=O)CN(CC(=O)N(C)C1Cc2ccccc2C1)c1cc(Cl)ccc1Oc1ccc(Cl)cc1 | < 4.00 | 
CN(C(=O)CN(CC(=O)NC1CCCN(C(=O)OC(C)(C)C)C1)c1cc(Cl)ccc1Oc1ccc(Cl)cc1)C1Cc2ccccc2C1 (stereo unspecified) | 5.92 | 
CN(C(=O)CN(CC(=O)NC1CCNC1)c1cc(Cl)ccc1Oc1ccc(Cl)cc1)C1Cc2ccccc2C1 (stereo unspecified) |  | inhibition [1]: Active
CN(C(=O)CN(CC(=O)NCCN1CCCC1)c1cc(Cl)ccc1Oc1ccc(Cl)cc1)C1CCNCC1 | < 4.00 | 
CN(C(=O)CN(CC(=O)NC1CCCNC1)c1cc(Cl)ccc1Oc1ccc(Cl)cc1)C1Cc2ccccc2C1 (stereo unspecified) |  | inhibition [1]: Active

More lines, main results first:

pIC50 [1] | Structure (SMILES) | further results
6.96 | CN(C(=O)CN(CC(=O)NC[C@@H]1CCCN1C(=O)OC(C)(C)C)c1cc(Cl)ccc1Oc1ccc(Cl)cc1)C1Cc2ccccc2C1 | 
6.19 | CCN(C(=O)CN(CC(=O)NCCN1CCCC1)c1cc(Cl)ccc1Oc1ccc(Cl)cc1)C1Cc2ccccc2C1 | 
7.22 | CCN(CCNC(=O)CN(CC(=O)N(C)C1Cc2ccccc2C1)c1cc(Cl)ccc1Oc1ccc(Cl)cc1)C(=O)OC(C)(C)C | 
6.82 | CN(C(=O)CN(CC(=O)NCC1CCCCN1C(=O)OC(C)(C)C)c1cc(Cl)ccc1Oc1ccc(Cl)cc1)C1Cc2ccccc2C1 (stereo unspecified) | 
6.22 | CN(C(=O)CN(CC(=O)NC[C@H]1CCCN1C(=O)OC(C)(C)C)c1cc(Cl)ccc1Oc1ccc(Cl)cc1)C1Cc2ccccc2C1 | 
7.31 | CC(C)N(CCNC(=O)CN(CC(=O)N(C)C1Cc2ccccc2C1)c1cc(Cl)ccc1Oc1ccc(Cl)cc1)C(=O)OC(C)(C)C | 
7.15 | CN(CCNC(=O)CN(CC(=O)N(C)C1Cc2ccccc2C1)c1cc(Cl)ccc1Oc1ccc(Cl)cc1)C(=O)OC(C)(C)C | 
8.07 | CCNCCNC(=O)CN(CC(=O)N(C)N1Cc2ccccc2C1)c1cc(Cl)ccc1Oc1ccc(Cl)cc1 | 
